Reference: ChEMBL document CHEMBL4513216, “Probing the Open Global Health Chemical Diversity Library for Multistage-Active Starting Points for Next-Generation Antimalarials” (ACS Infect Dis, 2020)

Experiment: Toxicity liver stage against HepG2, at 10uM
Type: cell-based
Set-up: test concentration 10 uM, cell line HepG2-A16-CD81EGFP
Conditions: human, HepG2-A16-CD81EGFP cells; read-out: INHIBITION
Method in brief: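 Uninfected HepG2-A16-CD81EGFP cells, 3 × 10^3 per well, 1536-well, plated on prespotted compound at 10 μM final, parasite-free screening media added to match infected plates; puromycin 10 μM positive, DMSO 0.5% negative; run in parallel with 48 h PbLuc assay at 37 °C, 5% CO2; viability by CellTiter-Glo luminescence, normalized to controls.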

Row | Compound | cytotoxicity at 10 µM [%]
1 | CN(Cc1ccccc1O)CC1CCCN(CCc2ccc(Cl)cc2)C1 (stereo unspecified) | -10.1
2 | Cc1ccc(S(=O)(=O)Cc2noc([C@@H]3C[C@@H](O)CN3C)n2)cc1 | 0.847
3 | COc1coc(C(=O)Nc2nc(C)cs2)cc1=O | -3.96
4 | Cc1nn(C2CCS(=O)(=O)C2)c(O)c1CCc1ccccc1 (stereo unspecified) | -50.2
5 | COc1ccc(-n2ncc3c2NC(=O)CSC3C(C)C)cc1 (stereo unspecified) | 17.4
6 | CNC(=O)Cn1c(CO)cnc1SCc1ccccc1Cl | 2.6
7 | Cn1cc(C(=O)N2CC[C@@H]3[C@@H]2CCN3c2ccccn2)cn1 | -0.0807
8 | COC(=O)CCC(=O)N1CCC2(CN(Cc3ccccc3)C2)C1 | 12.3
9 | CCOC(=O)c1ccc(NC(=O)Cn2cc(I)cn2)cc1 | 2.96
10 | CCn1nc(C)c2nc(C(C)C)nc(N3CCCCC3)c21 | -7.67
11 | Cc1nc(CCC(N)=O)cc(C2CCCCN2S(C)(=O)=O)n1 (stereo unspecified) | -13
12 | Cc1ccsc1C(=O)NCc1ccnc(C2CCCOC2)n1 (stereo unspecified) | -23.6
13 | CN(C)C(=O)C1(CCCc2ccccn2)CCN1Cc1nccn1C (stereo unspecified) | 8.08
14 | COc1cccc(C(=O)N2C[C@@H](c3ccccc3)[C@@H]3NCCCC[C@@H]32)c1 | -14.1
15 | O=C(c1ccco1)N1CCC(n2nc(-c3cccs3)ccc2=O)CC1 | -32.3
16 | Cc1nc(C(=O)N2CCCC(c3ccc4sc(N)nc4n3)C2)co1 (stereo unspecified) | -11.9
17 | Cn1cc(C(=O)N2CCCC(CN3CCCC3=O)C2)cn1 (stereo unspecified) | -12.6
18 | CC(Cn1cccn1)NCC(=O)NC1CCOCC1 (stereo unspecified) | 2.51
19 | CC(C)N(C)CC(=O)N1CCCC(n2ccnc2)C1 (stereo unspecified) | 5.56
20 | CC(C)c1nnc(CN(C)Cc2ccccc2-c2ccccc2)o1 | 5.98
21 | COc1ccc(NCc2ccccc2N2CCN(C(C)=O)CC2)cn1 | 1.85
22 | O=C(O)CCc1ccc(S(=O)(=O)Nc2cnn(CC3CC3)c2)cc1 | -8.35
23 | CC(C)(NCc1ccc(C#N)cc1)c1ccc2c(c1)OCO2 | 2.3

Row | Compound | cytotoxicity at 10 µM [%]
24 | OCCC1CCN(c2ccnc3ccsc23)C1 (stereo unspecified) | 2.35
25 | Cn1cc(CC(=O)N2CCCC(c3ccn[nH]3)C2)cn1 (stereo unspecified) | -4.89
26 | CCCNc1nnc(S(=O)(=O)CCOCC)s1 | 5.96
27 | CCOCCCC(=O)Nc1ccc(OCc2noc(C3CC3)n2)cc1 | 44.4
28 | CCN(CC)C(=O)CN1CCCC1C(=O)N(C)C (stereo unspecified) | 12.5
29 | CCN(Cc1ccccc1C)S(C)(=O)=O | 9.23
30 | COc1ccccc1C1(C(=O)N2CCN(CC(C)O)CC2)CC1 (stereo unspecified) | -3.51
31 | Nc1cc2c(nn1)CCN(C(=O)Cc1ccc3c(c1)CCO3)C2 | 5.52
32 | CCCc1noc(CCCC(=O)N2CCCC(n3ccnc3C)C2)n1 (stereo unspecified) | -2.5
33 | Cc1nc(CN2CCCC(N(C)Cc3cnn(C)c3)C2)no1 (stereo unspecified) | -7.72
34 | Cc1ccc(C(=O)NS(C)(=O)=O)cc1-n1cccc1 | -3.47
35 | Cc1cc(C)cc(C(=O)Nc2ccc(CC3CC(=O)NC3=O)cc2)c1 (stereo unspecified) | -3
36 | CC(C)(C)n1nc(C(=O)NC2CCN(CC(N)=O)CC2)cc1C1CC1 | 0.196
37 | Cn1cnc2c1CCN(CC(=O)N(Cc1ccsc1)C1CC1)C2 | -0.157
38 | CC(C)NC(=O)CN(C)C1CCN(c2ccc(Cl)cn2)CC1 | 3.5
39 | NC(=O)C1CCN(C(=O)c2ccccc2OCc2ccccc2Cl)CC1 | -9.4
40 | COCCN(CCC#N)Cn1cc(Cl)cn1 | 4.68
41 | COCCOCC(=O)Nc1cccc(CN(C)C(C)=O)c1 | -126
42 | C1CCC(NCCN2CCOCC2)C1 | -145
43 | Cc1cccc(-c2c[nH]c(C3CCCN3C(=O)C3CCOCC3)n2)c1 (stereo unspecified) | 1.92
44 | Cc1cnc(CN(C)Cc2cccc(OC(F)(F)F)c2)cn1 | 2.4
45 | Cc1ccc(C)n1-c1c(C(=O)NCC(C)Cn2cccn2)cnn1C (stereo unspecified) | 13.8
46 | Cc1ccc(NC(=O)CN2CCCNC2=O)c(SC(F)(F)F)c1 | -1.96

Row | Compound | cytotoxicity at 10 µM [%]
47 | CS(=O)(=O)CCC(=O)NC1(c2cccc(Br)c2)CC1 | -11.1
48 | O=C(NCC(=O)N1CCCCC1)c1ccc(Cl)cc1I | -11.5
49 | Cc1nn(CC(=O)N2CCN(c3ccncc3)CC2)c(C)c1Cl | -17.8
50 | COc1ccc(CN(C)C(=O)CCc2c(C)nc(C)[nH]c2=O)cc1OC | -11.2
51 | O=C(c1ccco1)N1CCc2ncc(CN3CCOCC3)n2CC1 | -78.7
52 | CCC(CC)CN1CCC2(CCC(=O)N2OCc2ccccc2F)CC1 | 6.69
53 | CCN1CC2(CCC1=O)CCN(c1ccc(C(C)=O)cn1)CC2 | -8.63
54 | CCN(C)C(=O)c1ccc(N(C)Cc2cc(-c3ccncc3)no2)nc1 | -2.04
55 | CCn1c(CN(C)C)nnc1C1CCN(Cc2ccc(Cl)cc2)CC1 | 1.77
56 | O=C(O)c1cccc(CC2CCN(c3cnccn3)CC2)c1 | -121
57 | CCCOc1ccc2ccccc2c1CN1CC[C@@]2(O)CCNC[C@H]2C1 | -148
58 | CSCc1noc(CNC(=O)c2cc(C)c(C)[nH]c2=O)n1 | 0.355
59 | Cc1ncoc1C(=O)N1CCc2[nH]nc(-c3ccc4c(c3)OCO4)c2C1 | -143
60 | Cc1ccc(N2CC[C@@]3(O)CCN(S(C)(=O)=O)C[C@H]3C2)nn1 | 7.99
61 | CC(=O)N1CCN(C(=O)c2cc(C(C)C)no2)[C@H]2CS(=O)(=O)C[C@H]21 | -7.8
62 | Cn1c(Cn2ccnc2)nnc1C1CCN(C(=O)c2ccccn2)CC1 | -104
63 | CN(C)c1ccc(CC(=O)N2CCOCC(O)C2)cc1 (stereo unspecified) | 13.3
64 | CSc1ccc(-c2nc(CN3CCC(NC(C)=O)CC3)c(C)o2)cc1 | -2.76
65 | COCCCC1(CO)CCCN(CCc2ccccn2)C1 (stereo unspecified) | 7.42
66 | Cn1ccnc1C(=O)N1CCC(Cn2cc(-c3ccsc3)nn2)CC1 | -6.46
67 | CC(c1ccco1)n1cc(-c2cc(CN3CCCC3)cs2)nn1 (stereo unspecified) | -23.6
68 | Cc1nn(C)c2nc(-c3ccccn3)nc(NCCCOC(C)C)c12 | 1.5
69 | CSCC(=O)N1C[C@@H](C)[C@](O)(C(C)C)C1 | 9.24

Row | Compound | cytotoxicity at 10 µM [%]
70 | CCC(C(=O)N(C)Cc1cc(-c2ccccc2)n[nH]1)n1cccn1 (stereo unspecified) | -7.35
71 | CCOCc1nc2c(c(NCc3cc(C)on3)n1)CCN(C(C)=O)CC2 | 2.24
72 | CC(=O)NCCNc1nc(C2CCCC2)nc2c1cnn2C | 7.39
73 | CNc1nc(CN2C[C@@H](NC(C)=O)[C@H](c3ccc(C)o3)C2)cs1 | -42.4
74 | NC(=O)c1cc(-n2cc(-c3cccc(C(=O)O)c3)cn2)cs1 | -0.387
75 | O=C1CCCCCN1Cc1ncnn1Cc1c(F)cccc1Cl | 2.14
76 | CN(CCn1ccc2ccccc21)C(=O)Cc1n[nH]c(=O)[nH]1 | -16.4
77 | CCN(CC)C1COc2c(cc(Br)c(C)c2Br)C1=O (stereo unspecified) | 5.77
78 | COc1cccc(OC)c1CN1CCC2(CC(Nc3ccncn3)C2)C1 (stereo unspecified) | 3.71
79 | Cc1nc(C)n(C2CCCN(C(=O)c3ccc(CN(C)C)cc3)C2)n1 (stereo unspecified) | -1.6
80 | N#Cc1cc(F)ccc1CN1CCCCC1Cn1cccn1 (stereo unspecified) | -2.93
81 | Cc1cc(NC(=O)CN2CCCC2c2c(C)nn(C)c2C)on1 (stereo unspecified) | -2.9
82 | NC(=O)C1CCN(C(=O)NCCOc2ccc3c(c2)CCC3)CC1 | -7.07
83 | CN(C)c1cc(C(=O)N2CCCCCC2)ccn1 | -8.83
84 | Cc1nnc2n1CCN(C(=O)c1cc(Br)c[nH]1)C2 | -10.7
85 | Cc1cc(CN2CCN(C(=O)CCCc3nc(C(C)C)no3)CC2)on1 | -9.05
86 | COc1cccc(CC(=O)N2CCCC(n3nc(C)cc3C)C2)c1 (stereo unspecified) | 0.441
87 | Cc1nc(C)n(CC2CCCN(Cc3cn4c(C)cccc4n3)C2)n1 (stereo unspecified) | -6.01
88 | Cc1nc(C)n(C2CCCN(C(=O)COCc3ccccc3)C2)n1 (stereo unspecified) | -11
89 | CN(Cc1ccc(Cl)s1)C(=O)NCc1nnc2n1CCC2 | -5.36
90 | CCn1ccnc1CN1CCN(CC(=O)NC(C)(C#N)C2CC2)CC1 (stereo unspecified) | -8.24
91 | CC(C)(O)CN1CCN(C(=O)c2sccc2C2CC2)CC1 | 5.37
92 | CCc1nc(CN2CCN(C(=O)CCc3ccccc3)CC2)cs1 | 5.25

Row | Compound | cytotoxicity at 10 µM [%]
93 | COCCN(CCc1ccccc1)Cc1nc2c(cnn2C)c(=O)[nH]1 | -7.57
94 | CCn1cnnc1CNC(=O)N1CCCN(C(C)=O)CC1 | 1.18
95 | Cc1cc(C[C@@H]2CCC[C@H]2NCc2c[nH]nc2-c2ccccc2)on1 | -14
96 | CCN(CC)CCCNc1nc(C)nc2c1CCN(C)C2 | 3.19
97 | COc1cccc(CNC(C)C)c1OCc1ccc(C)cc1 | 0.438
98 | Cn1cc(CN2CCc3ncnc(N4CCOCC4)c3CC2)cn1 | -3.46
99 | O=C(c1ccco1)N1C[C@@H]2CN(c3ccccn3)C[C@@H]2C1 | -1.27
100 | CC(C)C(=O)N1CCN(Cc2ccccn2)CC2(CC(=O)N(C)C2)C1 (stereo unspecified) | 0.0515
101 | O=C(C1CC1)N1CCN(Cc2ccncc2)c2ncccc2C1 | -3.88
102 | O=C(C1CCC1)N1C[C@@H](c2ccsc2)[C@@H]2CN(C3CCCC3)CC[C@@H]21 | -1.51
103 | Cc1nn(C(C)C)c(C)c1CN1CCN(C2CCCCC2)C(=O)C1 | 6.63
104 | Cc1sc(CN)nc1-c1ccc(Cl)cc1 | -3.07
105 | COCCN1CCCc2sc(C(=O)N3CCCN(C)CC3)nc21 | 0.534
106 | c1cncc(CN2Cc3nccn3CC(Cn3cncn3)C2)c1 (stereo unspecified) | -136
107 | O=c1c2sccc2nc2n1CCN(Cc1ccsc1)CC2 | -25.4
108 | CCS(=O)(=O)N1CC[C@@H]2[C@H](CC1)N(Cc1cccnc1)CCS2(=O)=O | -3.12
109 | CC(C)N1CCOCC2(CN(Cc3ccccn3)CCO2)C1 (stereo unspecified) | 6.46
110 | CC(C)n1cc(-n2cc3nc(N4CCOCC4)[nH]cc-3c2=O)cn1 | 4.48
111 | Cc1cccc(S(=O)(=O)N2C[C@@H]3C[C@H](C(=O)NC4CCC4)[C@H](C2)O3)c1 | -1.74
